Measurements as given in ChEMBL document CHEMBL1140211, “The role of molecular modeling in the design of analogues of the fungicidal natural products crocacins A and D” (Bioorg Med Chem, 2008).
Activity calls are given as the source filed them. No cut-off for these calls is given here.

Columns and labels:
[1] = (§1) Inhibition of cytochrome bc1 complex in bovine heart mitochondria by NADH oxidase assay; design: species or system Bos taurus
Outline: (§2)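 Microtitre-plate assay with beef heart mitochondria at a final 68.8 μg/ml in pH 8.0 phosphate buffer. Compounds were diluted in DMSO (2% final) from a top final concentration of 20 ppm. Plates were preincubated 15 min at room temperature, then NADH was added in pH 8.0 phosphate buffer to a final 200 ppm.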

[2] = system: Blumeria graminis f. sp. tritici; assay: Inhibition of Blumeria graminis f. sp. Tritici cytochrome bc1 complex inoculated in wheat plant assessed as lowest drug concentration required to control 100% disease applied to leaf 1 hr prior inoculation measured after 6 to 9 days
Outline: (§3)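 Spray solutions were made up in reverse osmosis water immediately before use, with Tween 20 at 0.05% by volume final to improve deposit retention. Concentrations tested were 100, 50, 25, 10, 5 and 1 ppm. The breakpoint is the lowest of these six concentrations giving 100% disease control, converted to molar units. Azoxystrobin served as the standard.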

[3] = system: Mycosphaerella graminicola; assay: Inhibition of Mycosphaerella graminicola cytochrome bc1 complex inoculated in wheat plant assessed as lowest drug concentration required to control 100% disease applied to leaf 1 hr prior inoculation measured after 6 to 9 days; outline: as §3
Phytophthora infestans = assay: Inhibition of Phytophthora infestans cytochrome bc1 complex inoculated in tomato plant assessed as lowest drug concentration required to control 100% disease applied to leaf 1 hr prior inoculation measured after 6 to 9 days; outline: as §3
Plasmopara viticola = assay: Inhibition of Plasmopara viticola cytochrome bc1 complex inoculated in vine plant assessed as lowest drug concentration required to control 100% disease applied to leaf 1 hr prior inoculation measured after 6 to 9 days; outline: as §3
Puccinia triticina = assay: Inhibition of Puccinia triticina cytochrome bc1 complex inoculated in wheat plant assessed as lowest drug concentration required to control 100% disease applied to leaf 1 hr prior inoculation measured after 6 to 9 days; outline: as §3
Bos taurus = species: Bos taurus; assay: as §1; outline: as §2

SMILES | IC50 [1] [nM] | Activity (Plasmopara viticola) [µM] | other results
CCc1ccc(Oc2ccc(Cn3c(=O)oc4ccc(OCC(=O)OC)cc43)cc2)cc1 | 140 | – | –
CCc1ccc(Oc2ccc(C(=O)NCCCCC(=O)NCC(=O)OC)cc2)cc1 | 400 | – | –
CO/C=C(/C(=O)OC)c1ccccc1Oc1cc(Oc2ccccc2C#N)ncn1 [AZOXYSTROBIN] | 120 | < 1.8 | Activity [2]: < 1.8 µM; Activity [3]: < 1.8 µM; Activity (Phytophthora infestans): < 1.8 µM; Activity (Puccinia triticina): < 1.8 µM
C/C=C(C)/C=C/C=C/[C@H](OC)[C@@H](C)[C@@H](OC)[C@@H](C)CCc1oc2c(O)c(OC)cc(OC)c2c(=O)c1C [STIGMATELLIN] | 81 | 180 | Activity [2]: > 180 µM; Activity [3]: > 180 µM; Activity (Phytophthora infestans): > 180 µM; Activity (Puccinia triticina): > 180 µM
CCOc1ccc(Cc2ccc(C(=O)N/C=C\CCCC(=O)NCC(=O)OC)cc2)cc1 | 9 | 25 | –
COC(=O)CNC(=O)/C=C\C/C=C\NC(=O)/C=C(C)/C=C/[C@H](C)[C@H](OC)[C@H](C)[C@H](/C=C/c1ccccc1)OC [CROCACIN A] | 56 | 45 | Activity [2]: > 180 µM; Activity [3]: > 180 µM; Activity (Phytophthora infestans): > 180 µM; Activity (Puccinia triticina): 45 µM
COC(=O)CNC(=O)CCC/C=C\NC(=O)c1ccc(Cc2ccc(I)cc2)cc1 | 18 | – | –
COC(=O)CNC(=O)CCCc1ccccc1NC(=O)CCCCCCCCCc1ccccc1 | – | – | Activity (Bos taurus): inactive
CCc1ccc(Cc2ccc(C(=O)N/C=C\CCCC(=O)NCC(=O)OC)cc2)cc1 | 16 | – | –
CCc1ccc(Cc2ccc(Cn3c(=O)oc4ccc(OCC(=O)OC)cc43)cc2)cc1 | 45 | – | –
CCc1ccc(Oc2ccc(C(=O)N[C@H]3C[C@H]3CCC(=O)NCC(=O)OC)cc2)cc1 | 900 | – | –
CCCCCCCCCCCCC(=O)N/C=C\CCCC(=O)NCC(=O)OC | 24 | > 100 | –
CCCCCCOc1ccc(C(=O)N/C=C\CCCC(=O)NCC(=O)OC)cc1 | 21 | > 100 | –
COC(=O)CNC(=O)CCC/C=C\NC(=O)c1ccc(Cc2ccc(Br)cc2)cc1 | 17 | 10 | –
COC(=O)CNC(=O)CCC/C=C\NC(=O)/C=C(C)/C=C/[C@H](C)[C@H](OC)[C@H](C)[C@H](/C=C/c1ccccc1)OC [CROCACIN D] | 36 | 25 | Activity [2]: > 180 µM; Activity [3]: 45 µM; Activity (Phytophthora infestans): 45 µM; Activity (Puccinia triticina): 9 µM
COC(=O)COc1ccc2oc(=O)n(Cc3ccc(Cc4ccc(I)cc4)cc3)c2c1 | 75 | – | –
CCc1ccc(Oc2ccc(C(=O)NCCOCC(=O)NCC(=O)OC)cc2)cc1 | 230 | – | –
CCc1ccc(Cc2ccc(Cn3c(=O)oc4ccc(NCC(=O)OC)cc43)cc2)cc1 | – | – | Activity (Bos taurus): inactive
